Experiment [1] has as its system Pseudomonas aeruginosa. Briefly: Antimicrobial activity against SHV-12 ESBL producing Pseudomonas aeruginosa isolate 2201 isolated from burn patient by broth microdilution method. In kind it is functional. In outline: (§1)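 MICs were determined by broth microdilution following the CLSI proposal. For clavulanic acid combinations, clavulanate was held at a fixed concentration. The seven isolates came from a single burn patient over the clinical course. P072204 was taken from sputum; all others were taken from burn sites. Isolates were typed by PCR for blaSHV and IS26.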
On the technique in general: Broth dilution looks for growth in wells or tubes with falling amounts of substance.

In experiment [2] the test system is Pseudomonas aeruginosa. Briefly: Antimicrobial activity against SHV-12 ESBL producing Pseudomonas aeruginosa isolate 2202 isolated from burn patient by broth microdilution method. Format: functional. In short, it runs like this: as §1
Experiment [3] relates to Pseudomonas aeruginosa. Briefly: Antimicrobial activity against SHV-12 ESBL producing Pseudomonas aeruginosa isolate 2203 isolated from burn patient by broth microdilution method. In kind it is functional. In outline: as §1
Experiment [4] concerns Pseudomonas aeruginosa. Description: Antimicrobial activity against SHV-12 ESBL producing Pseudomonas aeruginosa isolate 2204 isolated from burn patient by broth microdilution method. In kind it is functional. In outline: as §1
Experiment [5] has as its system Pseudomonas aeruginosa. Description: Antimicrobial activity against SHV-12 ESBL producing Pseudomonas aeruginosa isolate 2205 isolated from burn patient by broth microdilution method. In kind it is functional. In outline:
as §1

Experiment [6] concerns Pseudomonas aeruginosa. Briefly: Antimicrobial activity against SHV-12 ESBL producing Pseudomonas aeruginosa isolate 2206 isolated from burn patient by broth microdilution method. Format: functional. In short, it runs like this:
as §1

For experiment [7], the system named is Pseudomonas aeruginosa. Briefly: Antimicrobial activity against SHV-12 ESBL producing Pseudomonas aeruginosa isolate 2207 isolated from burn patient by broth microdilution method. In kind it is functional. In short, it runs like this: as §1
The subject of experiment [8] is Pseudomonas aeruginosa. Description: Antimicrobial activity against SHV-12 ESBL producing Pseudomonas aeruginosa isolate 2201 isolated from burn patient by broth microdilution method in presence of beta-lactamase inhibitor clavulanic acid. Format: functional.
For experiment [9], the system named is Pseudomonas aeruginosa. Briefly: Antimicrobial activity against SHV-12 ESBL producing Pseudomonas aeruginosa isolate 2205 isolated from burn patient by broth microdilution method in presence of beta-lactamase inhibitor clavulanic acid. Format: functional.
Experiment [10] concerns Pseudomonas aeruginosa. Description: Antimicrobial activity against SHV-12 ESBL producing Pseudomonas aeruginosa isolate 2206 isolated from burn patient by broth microdilution method in presence of beta-lactamase inhibitor clavulanic acid. Format: functional.
Experiment [11] deals with Pseudomonas aeruginosa. Briefly: Antimicrobial activity against SHV-12 ESBL producing Pseudomonas aeruginosa isolate 2207 isolated from burn patient by broth microdilution method in presence of beta-lactamase inhibitor clavulanic acid. In kind it is functional.
Experiment [12] concerns Pseudomonas aeruginosa. Description: Antimicrobial activity against SHV-12 ESBL non-producing Pseudomonas aeruginosa isolate 2202 isolated from burn patient by broth microdilution method in presence of beta-lactamase inhibitor clavulanic acid.
In experiment [13] the test system is Pseudomonas aeruginosa. Description: Antimicrobial activity against SHV-12 ESBL non-producing Pseudomonas aeruginosa isolate 2203 isolated from burn patient by broth microdilution method in presence of beta-lactamase inhibitor clavulanic acid.
The test system of experiment [14] is Pseudomonas aeruginosa. Description: Antimicrobial activity against SHV-12 ESBL non-producing Pseudomonas aeruginosa isolate 2204 isolated from burn patient by broth microdilution method in presence of beta-lactamase inhibitor clavulanic acid.

Converted amounts (≈) assume the structure as drawn. Where only a bound is given, the exact number is not on record here.

Turning to `CCN1CCN(C(=O)N[C@@H](C(=O)N[C@@H]2C(=O)N3[C@@H]2SC(C)(C)[C@@H]3C(=O)O)c2ccccc2)C(=O)C1=O` [PIPERACILLIN], the MIC (commonly the least concentration at which growth counts as inhibited) against Pseudomonas aeruginosa [1] came to 16 µg/mL (≈ 30.9 µM); in the experiment with Pseudomonas aeruginosa [2], 32 µg/mL (≈ 61.8 µM); in the experiment with Pseudomonas aeruginosa [3], 16 µg/mL (≈ 30.9 µM); in the experiment on Pseudomonas aeruginosa [4], 16 µg/mL (≈ 30.9 µM); with Pseudomonas aeruginosa [5], 256 µg/mL (≈ 495 µM); with Pseudomonas aeruginosa [6] it was 512 µg/mL (≈ 989 µM). Also, the MIC against Pseudomonas aeruginosa [7] is 512 µg/mL (≈ 989 µM); in the experiment with Pseudomonas aeruginosa [8] it was 16 µg/mL; in the experiment on Pseudomonas aeruginosa [9], 128 µg/mL; in the experiment on Pseudomonas aeruginosa [10], 256 µg/mL; in the experiment on Pseudomonas aeruginosa [11], 256 µg/mL; with Pseudomonas aeruginosa [12] it was 32 µg/mL. Besides, the MIC in the experiment on Pseudomonas aeruginosa [13] and in the experiment on Pseudomonas aeruginosa [14] was 16 µg/mL throughout.
For the molecule `CC(C)(O/N=C(\C(=O)N[C@@H]1C(=O)N2C(C(=O)[O-])=C(C[n+]3ccccc3)CS[C@H]12)c1csc(N)n1)C(=O)O` [CEFTAZIDIME], the MIC in the experiment with Pseudomonas aeruginosa [1] is 2 µg/mL (≈ 3.66 µM); with Pseudomonas aeruginosa [2], 16 µg/mL (≈ 29.3 µM); in the experiment on Pseudomonas aeruginosa [3], 8 µg/mL (≈ 14.6 µM); with Pseudomonas aeruginosa [4], 4 µg/mL (≈ 7.32 µM); in the experiment on Pseudomonas aeruginosa [5], 512 µg/mL (≈ 937 µM); in the experiment on Pseudomonas aeruginosa [6] it was 512 µg/mL (≈ 937 µM). Moreover, the MIC with Pseudomonas aeruginosa [7] amounted to 512 µg/mL (≈ 937 µM); in the experiment on Pseudomonas aeruginosa [8], 2 µg/mL; with Pseudomonas aeruginosa [9] it was 16 µg/mL; in the experiment on Pseudomonas aeruginosa [10], 16 µg/mL; with Pseudomonas aeruginosa [11], 16 µg/mL; with Pseudomonas aeruginosa [12], 16 µg/mL. Also, the figures for the MIC in the experiment on Pseudomonas aeruginosa [13] and with Pseudomonas aeruginosa [14] were 8 µg/mL and 4 µg/mL, respectively.
For `C[C@H]1[C@H](NC(=O)/C(=N\OC(C)(C)C(=O)O)c2csc(N)n2)C(=O)N1S(=O)(=O)O` [AZTREONAM], the MIC against Pseudomonas aeruginosa [5], with Pseudomonas aeruginosa [6] and in the experiment with Pseudomonas aeruginosa [7] was 512 µg/mL (≈ 1180 µM) in each case.
As for `NCC[C@H](O)C(=O)N[C@@H]1C[C@H](N)[C@@H](O[C@H]2O[C@H](CN)[C@@H](O)[C@H](O)[C@H]2O)[C@H](O)[C@H]1O[C@H]1O[C@H](CO)[C@@H](O)[C@H](N)[C@H]1O` [AMIKACIN], the minimal inhibitory concentration (MIC) came out at 4 µg/mL (≈ 6.83 µM) against Pseudomonas aeruginosa [1]; 4 µg/mL (≈ 6.83 µM) against Pseudomonas aeruginosa [2]; 4 µg/mL (≈ 6.83 µM) against Pseudomonas aeruginosa [3]; 4 µg/mL (≈ 6.83 µM) against Pseudomonas aeruginosa [4]; 128 µg/mL (≈ 219 µM) with Pseudomonas aeruginosa [5]; 128 µg/mL (≈ 219 µM) in the experiment on Pseudomonas aeruginosa [6]. For the same molecule, 128 µg/mL (≈ 219 µM) was the least that counted as inhibitory in the experiment on Pseudomonas aeruginosa [7] (MIC).
In the case of `CO/N=C(\C(=O)N[C@@H]1C(=O)N2C(C(=O)[O-])=C(C[N+]3(C)CCCC3)CS[C@H]12)c1csc(N)n1`, the MIC against Pseudomonas aeruginosa [5] was 256 µg/mL (≈ 533 µM); in the experiment with Pseudomonas aeruginosa [6], 512 µg/mL (≈ 1070 µM); in the experiment with Pseudomonas aeruginosa [7], 512 µg/mL (≈ 1070 µM).
Regarding `CC1(C)S[C@@H]2[C@H](NC(=O)[C@H](C(=O)O)c3ccsc3)C(=O)N2[C@H]1C(=O)O` [TICARCILLIN], the minimal inhibitory concentration (MIC) against Pseudomonas aeruginosa [1] is 16 µg/mL (≈ 41.6 µM); with Pseudomonas aeruginosa [2], 32 µg/mL (≈ 83.2 µM); against Pseudomonas aeruginosa [3] it was 32 µg/mL (≈ 83.2 µM); against Pseudomonas aeruginosa [4] it was 64 µg/mL (≈ 166 µM); against Pseudomonas aeruginosa [5], more than 512 µg/mL; against Pseudomonas aeruginosa [6], more than 512 µg/mL. Moreover, the minimal inhibitory concentration (MIC) was more than 512 µg/mL in the experiment on Pseudomonas aeruginosa [7]; 16 µg/mL with Pseudomonas aeruginosa [8]; more than 512 µg/mL in the experiment with Pseudomonas aeruginosa [9]; more than 512 µg/mL in the experiment on Pseudomonas aeruginosa [10]; more than 512 µg/mL with Pseudomonas aeruginosa [11]; 32 µg/mL in the experiment on Pseudomonas aeruginosa [12]. Moreover, the MIC in the experiment on Pseudomonas aeruginosa [13] worked out at 32 µg/mL; in the experiment on Pseudomonas aeruginosa [14], 64 µg/mL.
Take `CO/N=C(\C(=O)N[C@@H]1C(=O)N2C(C(=O)O)=C(COC(C)=O)CS[C@H]12)c1csc(N)n1` [CEFOTAXIME]: the minimum inhibitory concentration (MIC) with Pseudomonas aeruginosa [1] is 16 µg/mL (≈ 35.1 µM); against Pseudomonas aeruginosa [2], 256 µg/mL (≈ 562 µM); against Pseudomonas aeruginosa [3], 128 µg/mL (≈ 281 µM); against Pseudomonas aeruginosa [4], 64 µg/mL (≈ 141 µM); against Pseudomonas aeruginosa [5] it was 512 µg/mL (≈ 1120 µM); with Pseudomonas aeruginosa [6], 512 µg/mL (≈ 1120 µM). Also, the MIC in the experiment on Pseudomonas aeruginosa [7] was 512 µg/mL (≈ 1120 µM); with Pseudomonas aeruginosa [8] it was 16 µg/mL; in the experiment with Pseudomonas aeruginosa [9], 64 µg/mL; with Pseudomonas aeruginosa [10], 64 µg/mL; in the experiment with Pseudomonas aeruginosa [11] it was 64 µg/mL; in the experiment with Pseudomonas aeruginosa [12], 256 µg/mL. In addition, the MIC in the experiment on Pseudomonas aeruginosa [13] came to 128 µg/mL; with Pseudomonas aeruginosa [14] it was 64 µg/mL.

The values are drawn from ChEMBL document CHEMBL1649317, “Acquisition of a transposon encoding extended-spectrum beta-lactamase SHV-12 by Pseudomonas aeruginosa isolates during the clinical course of a burn patient” (2010).
